Data set [1] has as its system Mus musculus. Put plainly: Anticonvulsant activity in ip dosed mouse assessed as protection against maximal electric shock-induced seizures. The format is functional, organism-based. The method in brief: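 Compound suspended in 0.5% methylcellulose and given ip to mice; screening doses 30, 100 and 300 mg/kg, read at 0.25–4 h. Protection was defined as abolition of hindlimb tonic extension.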

For data set [2], the system named is Mus musculus. The data set can be described thus: Anticonvulsant activity in mouse assessed as protection against maximal electric shock-induced seizures at 30 mg/kg, ip measured after 4 hrs. The class given is functional, organism-based. Summed up:
(§1)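 Mice dosed ip with suspension in 0.5% methylcellulose; maximal electroshock applied at the listed time after dosing. Protection = abolition of hindlimb tonic extension component of seizure; reported as animals protected/animals tested.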

Data set [3] has as its system Mus musculus. Put plainly: Neurotoxicity in mouse at 300 mg/kg, ip after 4 hrs by rotarod test. To be noted: in vivo. The class given is toxicity, organism-based. The method in brief: (§2)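 Mice were dosed ip with compound suspended in 0.5% methylcellulose. Rotarod: a 1 in. knurled rod turning at 6 rpm. Neurotoxicity was scored as failure to stay on the rod for at least 1 min in each of three trials. Results are given as the number of animals affected out of the number tested.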
On the technique in general: The rotarod test checks motor coordination on a turning rod.

For data set [4], the system named is Mus musculus. Put plainly: Anticonvulsant activity in mouse assessed as protection against subcutaneous pentylenetetrazol-induced seizures at 300 mg/kg, ip measured after 0.5 hrs. The class given is functional, organism-based. Summed up:
(§3)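 Mice dosed ip as 0.5% methylcellulose suspension; pentylenetetrazole 85 mg/kg in 0.9% NaCl injected subcutaneously into posterior midline, animals watched at least 30 min. Protection = no threshold seizure (single clonic spasm episode lasting ≥5 s); scored protected/tested.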

Data set [5] concerns Mus musculus. The data set can be described thus: Anticonvulsant activity in mouse assessed as protection against subcutaneous pentylenetetrazol-induced seizures at 30 mg/kg, ip measured after 4 hrs. The format is functional, organism-based. Summed up:
as §3

Data set [6] concerns Mus musculus. The data set can be described thus: Anticonvulsant activity in mouse assessed as protection against maximal electric shock-induced seizures at 300 mg/kg, ip measured after 4 hrs. The class given is functional, organism-based. The method in brief: as §1
Data set [7] relates to Mus musculus. Put plainly: Neurotoxicity in mouse at 30 mg/kg, ip after 4 hrs by rotarod test. As to conditions: in vivo. The class given is toxicity, organism-based. The method in brief:
as §2

The test system of data set [8] is Mus musculus. Put plainly: Neurotoxicity in mouse at 30 mg/kg, ip after 0.5 hrs by rotarod test. The class given is toxicity, organism-based. As to conditions: in vivo. The method in brief:
as §2

Data set [9] deals with Mus musculus. The data set can be described thus: Anticonvulsant activity in mouse assessed as protection against subcutaneous pentylenetetrazol-induced seizures at 100 mg/kg, ip measured after 0.5 hrs. The class given is functional, organism-based. The method in brief: as §3
The subject of data set [10] is Mus musculus. The data set can be described thus: Anticonvulsant activity in mouse assessed as protection against maximal electric shock-induced seizures at 30 mg/kg, ip measured after 0.5 hrs. The format is functional, organism-based. The method in brief: as §1
In data set [11] the test system is Mus musculus. Put plainly: Anticonvulsant activity in mouse assessed as protection against maximal electric shock-induced seizures at 100 mg/kg, ip measured after 4 hrs. The class given is functional, organism-based. The method in brief:
as §1

Data set [12] deals with Mus musculus. Put plainly: Anticonvulsant activity in mouse assessed as protection against subcutaneous pentylenetetrazol-induced seizures at 100 mg/kg, ip measured after 4 hrs. The format is functional, organism-based. Summed up: as §3
In data set [13] the test system is Mus musculus. Put plainly: Anticonvulsant activity in mouse assessed as protection against subcutaneous pentylenetetrazol-induced seizures at 300 mg/kg, ip measured after 4 hrs. The class given is functional, organism-based. The method in brief: as §3
The subject of data set [14] is Mus musculus. The data set can be described thus: Anticonvulsant activity in mouse assessed as protection against maximal electric shock-induced seizures at 100 mg/kg, ip measured after 0.5 hrs. The format is functional, organism-based. Summed up: as §1
Data set [15] relates to Mus musculus. The data set can be described thus: Anticonvulsant activity in mouse assessed as protection against maximal electric shock-induced seizures at 300 mg/kg, ip measured after 0.5 hrs. The class given is functional, organism-based. Summed up:
as §1

Data set [16] deals with Mus musculus. Put plainly: Anticonvulsant activity in mouse assessed as protection against maximal electric shock-induced seizures at 100 mg/kg, ip measured after 1 hr. The format is functional, organism-based. Summed up:
as §1

Data set [17] deals with Mus musculus. The data set can be described thus: Neurotoxicity in mouse at 100 mg/kg, ip after 1 hr by rotarod test. The class given is toxicity, organism-based. To be noted: in vivo. Summed up: as §2
Data set [18] has as its system Mus musculus. Put plainly: Neurotoxicity in mouse at 30 mg/kg, ip after […] by rotarod test. The class given is toxicity, organism-based. As to conditions: in vivo.
The subject of data set [19] is Mus musculus. Put plainly: Anticonvulsant activity in mouse assessed as protection against maximal electric shock-induced seizures at 100 mg/kg, ip measured after […]. The class given is functional, organism-based.
Data set [20] concerns Mus musculus. Put plainly: Anticonvulsant activity in mouse assessed as protection against subcutaneous pentylenetetrazol-induced seizures at 30 mg/kg, ip measured after 0.5 hrs. The format is functional, organism-based. The method in brief:
as §3

In data set [21] the test system is Mus musculus. The data set can be described thus: Neurotoxicity in mouse at 300 mg/kg, ip after 0.5 hrs by rotarod test. The class given is toxicity, organism-based. As to conditions: in vivo. Summed up:
as §2

The structures appear in SMILES notation. Active and inactive are the calls of the source.

`Cc1cccc(C)c1OCC(C)N` (stereo not drawn) [MEXILETINE]: the EC50 in data set [1] came out at 20 mg/kg.

In the case of `Cc1cccc(OCCNCC(O)c2ccccc2)c1C` (stereo not drawn), the outcome in data set [2], in data set [4], in [5], in [6], in [9] and in data set [10] was inactive. Also, the outcome in data set [11], in [12], in data set [13], in data set [14] and in data set [15] was inactive. Also, the Activity entry in data set [3], in [7] and in data set [8] was “Non-toxic” each time.

On to `Cc1cccc(OCCCNCC(O)c2ccccc2)c1C` (stereo not drawn), for which the result in data set [16], in data set [2], in data set [4], in data set [5], in [6] and in data set [19] was inactive. Moreover, the outcome in [9], in data set [10], in data set [20], in [11], in [12] and in data set [13] was inactive. Besides, in [14], the outcome was inactive. Besides, the Activity result in data set [3], in data set [17], in data set [18] and in [21] was “Toxic” throughout. In addition, the outcome in [15] was Active.

Source of the values: ChEMBL document CHEMBL3774372, “Design, physico-chemical properties and biological evaluation of some new N-[(phenoxy)alkyl]- and N-{2-[2-(phenoxy)ethoxy]ethyl}aminoalkanols as anticonvulsant agents” (Bioorg Med Chem, 2016).
